Laboratory results reported in ChEMBL document CHEMBL1140859, “Design and synthesis of some thiazolyl and thiadiazolyl derivatives of antipyrine as potential non-acidic anti-inflammatory, analgesic and antimicrobial agents” (Bioorg Med Chem, 2009).
≈ marks a conversion by molar mass, not a printed value.

How the values were obtained:
[1] = test system: Staphylococcus aureus; experiment: Antimicrobial activity against Staphylococcus aureus ATCC 6538 after 24 hrs by twofold serial dilution method; type: functional; conditions: ATCC 6538, 24 h
How it was run: (§1)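 Broth microdilution in Müller–Hinton broth on compounds with agar-diffusion inhibition zones ≥14 mm (disks with 1 mg/mL in DMSO, 37 °C, 24 h, triplicate).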

[2] = test system: Escherichia coli; experiment: Antimicrobial activity against Escherichia coli ATCC 25922 after 24 hrs by twofold serial dilution method; type: functional; conditions: ATCC 25922, 24 h; how it was run: as §1
[3] = test system: Bacillus subtilis; experiment: Antimicrobial activity against Bacillus subtilis NRRL B-14819 after 24 hrs by twofold serial dilution method; type: functional; how it was run: as §1
[4] = test system: Klebsiella pneumoniae; experiment: Antimicrobial activity against Klebsiella pneumoniae clinical isolate after 24 hrs by twofold serial dilution method; type: functional; how it was run: as §1
[5] = test system: Pseudomonas aeruginosa; experiment: Antimicrobial activity against Pseudomonas aeruginosa ATCC 27853 after 24 hrs by twofold serial dilution method; type: functional; conditions: ATCC 27853, 24 h; how it was run: as §1
[6] = test system: Rattus norvegicus; experiment: Antiinflammatory activity against formalin-induced paw edema in anaesthetized Albino rat acute inflammatory model at 20 mg/kg, po dosed 1 hr before formalin challenge assessed after 3 hrs; type: functional
How it was run: (§2)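 Rats in groups of five plus control; test compounds 20 mg/kg po, diclofenac Na 10 mg/kg po, given 1 h before 0.1 mL 2% formalin injected subplantar into left hind paw under light ether anaesthesia. Paw volume by water plethysmometer at 0 and 1, 2, 3, 4 h after formalin; % anti-inflammatory activity versus control; mean ± SE, N = 5.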

[7] = test system: Rattus norvegicus; experiment: Antiinflammatory activity against formalin-induced paw edema in anaesthetized Albino rat sub-acute inflammatory model at 20 mg/kg, po measured on day 1; type: functional
How it was run: (§3)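 Sub-acute paw edema: test compounds 20 mg/kg po daily for 7 days, diclofenac Na 10 mg/kg po; 0.1 mL 2% formalin injected subplantar into left hind paw under light ether anaesthesia on days 1 and 3, 1 h after dosing. Paw volume measured on day 1 and day 8; % anti-inflammatory activity; N = 5 rats.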

[8] = test system: Rattus norvegicus; experiment: Antiinflammatory activity against formalin-induced paw edema in anaesthetized Albino rat sub-acute inflammatory model at 20 mg/kg, po for 7 days measured on day 8; type: functional; how it was run: as §3
[9] = test system: Rattus norvegicus; experiment: Analgesic activity in Albino rat assessed as tail withdrawal response at 20 mg/kg, po after 1 hr; type: functional
How it was run: (§4)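 Male albino rats, 120–150 g, groups of five plus untreated control; test compounds 20 mg/kg po, diclofenac Na 10 mg/kg po. Tail immersed in 55 °C water; withdrawal reaction time read 1, 2 and 3 h after dosing; percentage increase in reaction time over basal computed; mean ± SE of five animals.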

[10] = test system: Rattus norvegicus; experiment: Toxicity in Albino rat assessed as induction of gastric ulceration at 300 mg/kg, po twice a day after 2 hrs; type: organism-based, Stomach; design: dose 300 mg/kg, route oral; conditions: in vivo
How it was run: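 Male albino rats (180–200 g), five per group, fasted 12 h with water ad libitum. Oral dosing at 300 mg/kg; the results text gives two doses at a 2 h interval, while the methods give two equal doses at 0 and 12 h over three days. Controls received 1% gum acacia orally. Rats were killed with ether 6 h after the last dose, and stomachs were inspected grossly for ulceration and hyperemia.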

[11] = test system: Rattus norvegicus; experiment: Analgesic activity in Albino rat assessed as tail withdrawal response at 20 mg/kg, po after 2 hrs; type: functional; how it was run: as §4
[12] = test system: Rattus norvegicus; experiment: Antiinflammatory activity against turpentine oil-induced granuloma pouch in anaesthetized Albino rat sub-acute inflammatory model at 20 mg/kg, po 1 hr before turpentine oil challenge for 7 days assessed after 8 days; type: functional
How it was run: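 Dorsal subcutaneous pouch made in ether-anaesthetised rats with 2 mL air, then 0.5 mL turpentine oil. Test compounds 20 mg/kg po, diclofenac Na 10 mg/kg po, started 1 h before turpentine and continued 7 days. Exudate aspirated on day 8 under anaesthesia; volume measured; % inhibition = (Vcontrol − Vtreated)/Vcontrol × 100; N = 5.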

[13] = Acute toxicity in Albino rat after 24 hrs; type: organism-based; conditions: in vivo, read-out: ALD50
How it was run: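 Male rats, 180–200 g, groups of five, fasted 24 h before dosing; compounds given orally in graded doses of 0.1–3.0 g/kg; mortality recorded at each dose level after 24 h to estimate approximate acute lethal dose (ALD50).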

[14] = test system: Rattus norvegicus; experiment: Antiinflammatory activity against formalin-induced paw edema in anaesthetized Albino rat acute inflammatory model at 20 mg/kg, po dosed 1 hr before formalin challenge assessed after 4 hrs; type: functional; how it was run: as §2
[15] = test system: Rattus norvegicus; experiment: Antiinflammatory activity against formalin-induced paw edema in anaesthetized Albino rat acute inflammatory model at 20 mg/kg, po dosed 1 hr before formalin challenge assessed after 1 hr; type: functional; how it was run: as §2
[16] = test system: Rattus norvegicus; experiment: Antiinflammatory activity against formalin-induced paw edema in anaesthetized Albino rat acute inflammatory model at 20 mg/kg, po dosed 1 hr before formalin challenge assessed after 2 hrs; type: functional; how it was run: as §2
[17] = test system: Rattus norvegicus; experiment: Analgesic activity in Albino rat assessed as tail withdrawal response at 20 mg/kg, po after 3 hrs; type: functional; how it was run: as §4
[18] = test system: Micrococcus luteus; experiment: Antimicrobial activity against Micrococcus luteus ATCC 21881 after 24 hrs by twofold serial dilution method; type: functional; conditions: ATCC 21881, 24 h; how it was run: as §1

| SMILES | MIC [1] [µg/mL] | MIC [2] [µg/mL] | MIC [3] [µg/mL] | MIC [4] [µg/mL] | MIC [5] [µg/mL] | Activity [6] [%] | Activity [7] [%] | Activity [8] [%] | Activity [9] [%] | Activity [10] | Activity [11] [%] | Activity [12] [%] | LD50 at 24 h [13] [mg/kg] | Activity [14] [%] | Activity [15] [%] | Activity [16] [%] | Activity [17] [%] | MIC [18] [µg/mL] |
| --- | --- | --- | --- | --- | --- | --- | --- | --- | --- | --- | --- | --- | --- | --- | --- | --- | --- | --- |
| Cc1c(NC(=O)c2sc(=S)n(-c3ccccc3)c2NC(=S)Nc2ccc(Cl)cc2)c(=O)n(-c2ccccc2)n1C | 25 (≈ 41.2 µM) | 25 (≈ 41.2 µM) | 12.5 (≈ 20.6 µM) | 50 (≈ 82.3 µM) | 50 (≈ 82.3 µM) | – | – | – | – | – | – | – | – | – | – | – | – | – |
| Cc1c(NC(=O)CSc2nnc(NC(=S)Nc3ccccc3)s2)c(=O)n(-c2ccccc2)n1C | 100 (≈ 195 µM) | – | – | – | – | 21 | 23 | 20 | 27 | Non-toxic | 43 | 19 | > 3000 | 26 | 26 | 31 | 46 | – |
| Cc1c(NC(=O)/C(C#N)=C2\SC=C(c3ccc(Cl)cc3)N2c2ccc(Cl)cc2)c(=O)n(-c2ccccc2)n1C | – | – | 100 (≈ 174 µM) | – | – | 41 | 29 | 39 | 34 | Non-toxic | 64 | 60 | > 3000 | 29 | 35 | 40 | 58 | – |
| Cc1c(NC(=O)C2=C(N)N(c3ccccc3)C(=C(C#N)C#N)S2)c(=O)n(-c2ccccc2)n1C | – | – | 100 (≈ 213 µM) | – | – | 38 | 40 | 32 | 27 | Non-toxic | 46 | 62 | > 3000 | 40 | 26 | 40 | 72 | – |
| Cc1c(NC(=O)/C(C#N)=C2\SC=C(c3ccc(Br)cc3)N2c2ccccc2)c(=O)n(-c2ccccc2)n1C | – | – | 100 (≈ 171 µM) | – | – | – | – | – | – | – | – | – | – | – | – | – | – | – |
| CC(=O)Nc1nnc(SCC(=O)Nc2c(C)n(C)n(-c3ccccc3)c2=O)s1 | 100 (≈ 239 µM) | – | – | – | – | 46 | 29 | 39 | 30 | Non-toxic | 60 | 60 | > 3000 | 43 | 43 | 37 | 55 | – |
| Cc1c(NC(=O)c2sc(=S)n(-c3ccc(Cl)cc3)c2NC(=S)Nc2ccc(Cl)cc2)c(=O)n(-c2ccccc2)n1C | – | – | 100 (≈ 156 µM) | – | – | – | – | – | – | – | – | – | – | – | – | – | – | – |
| Cc1c(NC(=O)CSc2nnc(N)s2)c(=O)n(-c2ccccc2)n1C | – | – | – | – | – | 49 | 29 | 39 | 42 | Non-toxic | 71 | 62 | > 3000 | 38 | 26 | 43 | 76 | – |
| Cc1c(NC(=O)c2sc(=S)n(-c3ccc(Cl)cc3)c2NC(=O)Nc2ccccc2)c(=O)n(-c2ccccc2)n1C | – | – | 100 (≈ 169 µM) | – | – | 49 | 31 | 42 | 18 | Non-toxic | 49 | 72 | > 3000 | 40 | 26 | 37 | 44 | – |
| Cc1c(NC(=O)c2sc(=S)n(-c3ccc(Cl)cc3)c2NC(=S)Nc2ccccc2)c(=O)n(-c2ccccc2)n1C | 100 (≈ 165 µM) | – | – | – | – | – | – | – | – | – | – | – | – | – | – | – | – | – |
| Cc1c(NC(=O)CSc2nnc(NC(=S)Nc3ccc(Cl)cc3)s2)c(=O)n(-c2ccccc2)n1C | 100 (≈ 183 µM) | – | – | – | – | – | – | – | – | – | – | – | – | – | – | – | – | – |
| CCOC(=O)Nc1nnc(SCC(=O)Nc2c(C)n(C)n(-c3ccccc3)c2=O)s1 | – | – | 100 (≈ 223 µM) | – | – | 23 | 29 | 27 | 17 | Non-toxic | 15 | 33 | > 3000 | 19 | 35 | 17 | 28 | – |
| Cc1nc2c(sc(=S)n2-c2ccc(Cl)cc2)c(=O)n1-c1c(C)n(C)n(-c2ccccc2)c1=O | – | – | 100 (≈ 202 µM) | – | – | – | – | – | – | – | – | – | – | – | – | – | – | 100 (≈ 202 µM) |
| Cc1c(NC(=O)c2sc(=S)n(-c3ccc(Cl)cc3)c2N)c(=O)n(-c2ccccc2)n1C | – | – | 100 (≈ 212 µM) | – | – | – | – | – | – | – | – | – | – | – | – | – | – | 100 (≈ 212 µM) |
| Cc1c(NC(=O)/C(C#N)=C2\SC=C(c3ccc(Cl)cc3)N2c2ccccc2)c(=O)n(-c2ccccc2)n1C | 100 (≈ 185 µM) | – | – | – | – | 33 | 37 | 44 | 22 | Non-toxic | 43 | 58 | > 3000 | 43 | 39 | 29 | 43 | – |
| Cc1c(NC(=O)/C(C#N)=C2\SCC(=O)N2c2ccc(Cl)cc2)c(=O)n(-c2ccccc2)n1C | 50 (≈ 104 µM) | 25 (≈ 52.1 µM) | 25 (≈ 52.1 µM) | 100 (≈ 208 µM) | 50 (≈ 104 µM) | – | – | – | – | – | – | – | – | – | – | – | – | 12.5 (≈ 26 µM) |
| Cc1c(NC(=O)c2sc(=S)n(-c3ccccc3)c2N)c(=O)n(-c2ccccc2)n1C | – | – | 100 (≈ 229 µM) | – | – | 41 | 20 | 34 | 19 | Non-toxic | 50 | 50 | > 3000 | 43 | 35 | 37 | 67 | – |
